What was measured:
Format in all cases: functional
Escherichia coli [1] = assay: Antimicrobial activity against Escherichia coli isolate J53 harboring pA-1 containing beta-lactamase OXA-48 located within transposon Tn1999 by Etest method in presence of beta-lactamase inhibitor clavulanic acid
How it was run: (§1)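 β-Lactam MICs read with Etest strips. Strains are E. coli J53 recipient and J53 transconjugants carrying OXA-48-positive plasmids recovered from clinical enterobacterial isolates.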

Klebsiella pneumoniae [2] = assay: Antimicrobial activity against Klebsiella pneumoniae isolate KpL expressing beta-lactamase OXA-48 by Etest method
Klebsiella pneumoniae [3] = assay: Antimicrobial activity against Klebsiella pneumoniae isolate Kp7A expressing beta-lactamase OXA-48 by Etest method
How it was run: (§2)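 MICs of β-lactams read from Etest strips. The test organisms are carbapenem-resistant, OXA-48-positive clinical Enterobacteriaceae isolates recovered from Turkey, Lebanon, Egypt, France and Belgium.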

Escherichia coli [4] = assay: Antimicrobial activity against Escherichia coli isolate J53 harboring pEnc2 containing beta-lactamase OXA-48 located within transposon Tn1999 by Etest method; how it was run: as §1
Escherichia coli [5] = assay: Antimicrobial activity against Escherichia coli isolate A expressing beta-lactamase OXA-48 and TEM-150 by Etest method
Escherichia coli [6] = assay: Antimicrobial activity against Escherichia coli isolate TOP10 harboring pBIC containing beta-lactamase OXA-48 located within transposon Tn1999.2 by Etest method in presence of beta-lactamase inhibitor clavulanic acid
How it was run: (§3)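 β-Lactam MICs read with Etest strips. Strains are E. coli TOP10 host and TOP10 transformants made with plasmid DNA extract when conjugation failed. Transformants were selected on LB agar with ticarcillin 50 μg/ml.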

Klebsiella pneumoniae [7] = assay: Antimicrobial activity against Klebsiella pneumoniae isolate Kp5A expressing beta-lactamase OXA-48 and SHV-5 by Etest method in presence of beta-lactamase inhibitor clavulanic acid; how it was run: as §2
Klebsiella pneumoniae [8] = assay: Antimicrobial activity against Klebsiella pneumoniae isolate KpI-1 expressing beta-lactamase OXA-48 and CTX-M-15 by Etest method
Klebsiella pneumoniae [9] = assay: Antimicrobial activity against Klebsiella pneumoniae isolate KpBIC expressing beta-lactamase OXA-48 by Etest method; how it was run: as §2
Enterobacter cloacae [10] = assay: Antimicrobial activity against Enterobacter cloacae isolate 1 expressing beta-lactamase OXA-48 and SHV-5 by Etest method in presence of beta-lactamase inhibitor clavulanic acid; how it was run: as §2
Escherichia coli [11] = assay: Antimicrobial activity against Escherichia coli isolate J53 harboring p6A containing beta-lactamase OXA-48 located within transposon Tn1999 by Etest method in presence of beta-lactamase inhibitor clavulanic acid; how it was run: as §1
Enterobacter cloacae [12] = assay: Antimicrobial activity against Enterobacter cloacae isolate 2 expressing beta-lactamase OXA-48 and SHV-5 by Etest method
Escherichia coli [13] = assay: Antimicrobial activity against Escherichia coli isolate J53 harboring p3A containing beta-lactamase OXA-48 located within transposon Tn1999 by Etest method; how it was run: as §1
Klebsiella pneumoniae [14] = assay: Antimicrobial activity against Klebsiella pneumoniae isolate Kp6A expressing beta-lactamase OXA-48 and TEM-150 by Etest method
Escherichia coli [15] = assay: Antimicrobial activity against Escherichia coli isolate J53 harboring pEcA containing beta-lactamase OXA-48 located within transposon Tn1999.2 by Etest method; how it was run: as §1
Klebsiella pneumoniae [16] = assay: Antimicrobial activity against Klebsiella pneumoniae isolate KpE expressing beta-lactamase OXA-48 and CTX-M-15 by Etest method in presence of beta-lactamase inhibitor clavulanic acid; how it was run: as §2
Escherichia coli [17] = assay: Antimicrobial activity against Escherichia coli isolate J53 harboring p5A containing beta-lactamase OXA-48 located within transposon Tn1999 by Etest method; how it was run: as §1
Escherichia coli [18] = assay: Antimicrobial activity against Escherichia coli isolate J53 harboring p6A containing beta-lactamase OXA-48 located within transposon Tn1999 by Etest method; how it was run: as §1
Escherichia coli [19] = assay: Antimicrobial activity against Escherichia coli isolate J53 harboring pBEL containing beta-lactamase OXA-48 located within transposon Tn1999.2 by Etest method in presence of beta-lactamase inhibitor clavulanic acid; how it was run: as §1
Klebsiella pneumoniae [20] = assay: Antimicrobial activity against Klebsiella pneumoniae isolate Kp3A expressing beta-lactamase OXA-48 by Etest method in presence of beta-lactamase inhibitor clavulanic acid; how it was run: as §2
Klebsiella pneumoniae [21] = assay: Antimicrobial activity against Klebsiella pneumoniae isolate Kp7A expressing beta-lactamase OXA-48 by Etest method in presence of beta-lactamase inhibitor clavulanic acid; how it was run: as §2
Klebsiella pneumoniae [22] = assay: Antimicrobial activity against Klebsiella pneumoniae isolate KpI-2 expressing beta-lactamase OXA-48 and CTX-M-15 by Etest method
Escherichia coli [23] = assay: Antimicrobial activity against Escherichia coli isolate TOP10 harboring pPR containing beta-lactamase and TEM-101 by Etest method; how it was run: as §3
Klebsiella pneumoniae [24] = assay: Antimicrobial activity against Klebsiella pneumoniae isolate Kp11978 expressing beta-lactamase OXA-48, SHV-2a and TEM-1 by Etest method
Klebsiella pneumoniae [25] = assay: Antimicrobial activity against Klebsiella pneumoniae isolate Kp4A expressing beta-lactamase OXA-48 and CTX-M-15 by Etest method
Klebsiella pneumoniae [26] = assay: Antimicrobial activity against Klebsiella pneumoniae isolate Kp4A expressing beta-lactamase OXA-48 and CTX-M-15 by Etest method in presence of beta-lactamase inhibitor clavulanic acid; how it was run: as §2
Escherichia coli [27] = assay: Antimicrobial activity against Escherichia coli isolate J53 harboring pEcA containing beta-lactamase OXA-48 located within transposon Tn1999.2 by Etest method in presence of beta-lactamase inhibitor clavulanic acid; how it was run: as §1
Escherichia coli [28] = assay: Antimicrobial activity against Escherichia coli isolate J53 harboring pL containing beta-lactamase OXA-48 located within transposon Tn1999.2 by Etest method in presence of beta-lactamase inhibitor clavulanic acid; how it was run: as §1
Escherichia coli [29] = assay: Antimicrobial activity against Escherichia coli isolate J53 harboring p4A containing beta-lactamase OXA-48 located within transposon Tn1999 by Etest method; how it was run: as §1
Escherichia coli [30] = assay: Antimicrobial activity against Escherichia coli isolate J53 harboring pI-2 containing beta-lactamase OXA-48 located within transposon Tn1999.2 by Etest method; how it was run: as §1
Escherichia coli [31] = assay: Antimicrobial activity against Escherichia coli isolate A expressing beta-lactamase OXA-48 and TEM-150 by Etest method in presence of beta-lactamase inhibitor clavulanic acid; how it was run: as §2
Escherichia coli [32] = assay: Antimicrobial activity against Escherichia coli isolate J53 harboring p4A containing beta-lactamase OXA-48 located within transposon Tn1999 by Etest method in presence of beta-lactamase inhibitor clavulanic acid; how it was run: as §1
Escherichia coli [33] = assay: Antimicrobial activity against Escherichia coli isolate J53 harboring pI-1 containing beta-lactamase OXA-48 located within transposon Tn1999.2 by Etest method in presence of beta-lactamase inhibitor clavulanic acid; how it was run: as §1
Klebsiella pneumoniae [34] = assay: Antimicrobial activity against Klebsiella pneumoniae isolate KpL expressing beta-lactamase OXA-48 by Etest method in presence of beta-lactamase inhibitor clavulanic acid; how it was run: as §2
Escherichia coli [35] = assay: Antimicrobial activity against Escherichia coli isolate J53 harboring pEnc1 containing beta-lactamase OXA-48 located within transposon Tn1999 by Etest method in presence of beta-lactamase inhibitor clavulanic acid; how it was run: as §1
Escherichia coli [36] = assay: Antimicrobial activity against Escherichia coli isolate J53 harboring pCF containing beta-lactamase OXA-48 located within transposon Tn1999 by Etest method; how it was run: as §1

Structure (SMILES) | MIC (Escherichia coli [1]) [µg/mL] | MIC (Klebsiella pneumoniae [2]) [µg/mL] | MIC (Klebsiella pneumoniae [3]) [µg/mL] | MIC (Escherichia coli [4]) [µg/mL] | MIC (Escherichia coli [5]) [µg/mL] | MIC (Escherichia coli [6]) [µg/mL] | MIC (Klebsiella pneumoniae [7]) [µg/mL] | MIC (Klebsiella pneumoniae [8]) [µg/mL] | MIC (Klebsiella pneumoniae [9]) [µg/mL] | MIC (Enterobacter cloacae [10]) [µg/mL] | MIC (Escherichia coli [11]) [µg/mL] | MIC (Enterobacter cloacae [12]) [µg/mL] | MIC (Escherichia coli [13]) [µg/mL] | MIC (Klebsiella pneumoniae [14]) [µg/mL] | MIC (Escherichia coli [15]) [µg/mL] | MIC (Klebsiella pneumoniae [16]) [µg/mL] | MIC (Escherichia coli [17]) [µg/mL] | MIC (Escherichia coli [18]) [µg/mL] | MIC (Escherichia coli [19]) [µg/mL] | MIC (Klebsiella pneumoniae [20]) [µg/mL] | also measured
CC1(C)S[C@@H]2[C@H](NC(=O)[C@H](N)c3ccc(O)cc3)C(=O)N2[C@H]1C(=O)O [AMOXICILLIN] | 128 | > 256 | > 512 | > 512 | > 256 | > 512 | > 512 | > 512 | > 512 | > 512 | > 512 | > 512 | > 512 | > 512 | > 256 | > 512 | > 512 | > 512 | > 256 | > 512 | MIC (Klebsiella pneumoniae [21]): > 512 µg/mL; MIC (Klebsiella pneumoniae [22]): > 512 µg/mL; MIC (Escherichia coli [23]): > 256 µg/mL; MIC (Klebsiella pneumoniae [24]): > 512 µg/mL; MIC (Klebsiella pneumoniae [25]): > 512 µg/mL; MIC (Klebsiella pneumoniae [26]): > 512 µg/mL; MIC (Escherichia coli [27]): > 256 µg/mL; MIC (Escherichia coli [28]): > 256 µg/mL; MIC (Escherichia coli [29]): > 512 µg/mL; MIC (Escherichia coli [30]): > 512 µg/mL; MIC (Escherichia coli [31]): > 256 µg/mL; MIC (Escherichia coli [32]): > 512 µg/mL; MIC (Escherichia coli [33]): > 512 µg/mL; MIC (Klebsiella pneumoniae [34]): > 256 µg/mL; MIC (Escherichia coli [35]): > 512 µg/mL; MIC (Escherichia coli [36]): > 512 µg/mL
CC1(C)S[C@@H]2[C@H](NC(=O)[C@H](C(=O)O)c3ccsc3)C(=O)N2[C@H]1C(=O)O [TICARCILLIN] | 128 | > 256 | > 512 | > 512 | > 256 | > 512 | > 512 | > 512 | > 512 | > 512 | > 512 | > 512 | > 512 | > 512 | > 256 | > 512 | > 512 | > 512 | > 256 | > 512 | MIC (Klebsiella pneumoniae [21]): > 512 µg/mL; MIC (Klebsiella pneumoniae [22]): > 512 µg/mL; MIC (Escherichia coli [23]): > 256 µg/mL; MIC (Klebsiella pneumoniae [24]): > 512 µg/mL; MIC (Klebsiella pneumoniae [25]): > 512 µg/mL; MIC (Klebsiella pneumoniae [26]): > 512 µg/mL; MIC (Escherichia coli [27]): > 256 µg/mL; MIC (Escherichia coli [28]): > 256 µg/mL; MIC (Escherichia coli [29]): > 512 µg/mL; MIC (Escherichia coli [30]): > 512 µg/mL; MIC (Escherichia coli [31]): > 256 µg/mL; MIC (Escherichia coli [32]): > 512 µg/mL; MIC (Escherichia coli [33]): > 512 µg/mL; MIC (Klebsiella pneumoniae [34]): > 256 µg/mL; MIC (Escherichia coli [35]): > 512 µg/mL; MIC (Escherichia coli [36]): > 512 µg/mL

From ChEMBL document CHEMBL1255404, “Spread of OXA-48-encoding plasmid in Turkey and beyond” (2010)
